76 molecules from PubChem BioAssay AID493160 (Sanford-Burnham Center for Chemical Genomics, 2011) can be followed below.

The whole screen tested about 340,000 compounds, of which about 540 (0.16%) were called active. The sample holds actives, similar compounds and a random draw of the others, so the mix is not that of the screen. A number with no mark means an inactive call.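 The calls were made as follows: active = inhibition above about 35% when tested at 20 µM (limit read from the data); inactive = the rest.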

Sequence of Hexokinase HKDC1 (Homo sapiens) (Q2TB90 whole entry, looked up): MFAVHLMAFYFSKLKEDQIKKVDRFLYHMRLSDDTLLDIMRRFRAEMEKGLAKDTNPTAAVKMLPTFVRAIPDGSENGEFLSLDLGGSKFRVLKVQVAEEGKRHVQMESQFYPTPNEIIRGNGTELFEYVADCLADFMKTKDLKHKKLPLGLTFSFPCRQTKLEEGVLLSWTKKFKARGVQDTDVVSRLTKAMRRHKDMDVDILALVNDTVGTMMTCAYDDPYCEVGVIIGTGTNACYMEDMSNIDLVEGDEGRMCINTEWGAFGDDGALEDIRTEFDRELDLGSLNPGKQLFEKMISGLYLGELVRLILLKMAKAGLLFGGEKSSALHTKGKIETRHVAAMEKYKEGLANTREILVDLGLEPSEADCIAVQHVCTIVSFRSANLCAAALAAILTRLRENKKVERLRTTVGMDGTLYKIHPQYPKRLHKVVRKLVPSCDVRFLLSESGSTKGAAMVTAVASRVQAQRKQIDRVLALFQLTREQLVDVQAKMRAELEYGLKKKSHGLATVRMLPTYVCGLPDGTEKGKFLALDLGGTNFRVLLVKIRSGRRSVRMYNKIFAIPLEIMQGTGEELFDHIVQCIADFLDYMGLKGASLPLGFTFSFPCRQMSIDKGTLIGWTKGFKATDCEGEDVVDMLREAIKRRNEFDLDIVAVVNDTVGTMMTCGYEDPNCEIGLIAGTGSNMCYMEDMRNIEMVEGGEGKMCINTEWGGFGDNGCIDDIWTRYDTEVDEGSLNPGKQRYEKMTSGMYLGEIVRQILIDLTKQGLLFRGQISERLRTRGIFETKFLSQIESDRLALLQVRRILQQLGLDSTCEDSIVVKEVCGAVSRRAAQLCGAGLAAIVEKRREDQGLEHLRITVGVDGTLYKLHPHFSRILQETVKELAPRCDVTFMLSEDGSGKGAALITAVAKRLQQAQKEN

The target of the experiment is Hexokinase HKDC1 (Homo sapiens) (UniProt Q2TB90). Briefly: blockers of human HKDC1 enzyme activity – biochemical, fluorescence, uHTS, primary screen (AID 493160).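 Also: plate controls were DMSO wells with enzyme for no effect and DMSO wells lacking enzyme for full effect.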 The note with it: recombinant HKDC1, G6PDH/diaphorase resazurin coupled fluorescence; at 20 µM; stronger effect = higher value. The essentials:
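System: Recombinant HKDC1 hexokinase | Amount: HKDC1 at 5 µg/mL | Reagent: Glucose with 1 mM ATP | Doses: Single 20 µM dose | Incubation: Reaction time 90 min, room temperature, protected from light | Signal: Coupled resazurin fluorescence, excitation 525 nm, emission 613 nm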
Consider `O=C1C(=O)N(CC2COc3ccccc3O2)c2ccccc21` (stereo unspecified), for which the inhibition was 19.1%. Under `CCCCn1nnnc1NCc1cc(OC)c(OC)c(OC)c1` stands 10.4%; under `CC1CCCC(NC(=O)COC(=O)[C@@H]2CC(O)CN2S(=O)(=O)c2ccc3c(c2)OCCO3)C1C` (stereo partly specified), -2.96%; under `CCOC(=O)c1ccccc1NC(=O)COC(=O)C(Cc1c[nH]c2ccccc12)NC(C)=O` (stereo unspecified), 0.25%. Next, `COc1ccc(C(C)C)cc1S(=O)(=O)Nc1ncn[nH]1`: -3.49%; `Nc1c(NCCc2ccccc2)c2ccccc2oc1=O`: -1.28%; `O=C(C[C@H]1C/C=C\C[C@@H](NC(=O)OCC2c3ccccc3-c3ccccc32)C(=O)O[C@@H](c2ccccc2)CNC1=O)N[C@H](CO)Cc1ccccc1`: -0.6%. Under `Cc1ccc(OS(=O)Nc2cccc3nccnc23)cc1` (stereo unspecified) stands 6.4%. On to `CC1Cc2ccccc2N1S(=O)(=O)c1cccc(C(=O)OCC(=O)N2CCOCC2)c1` (stereo unspecified), for which the inhibition is -4.82%. Take `Cc1ccc2c(c1)N(S(=O)(=O)c1cc(-c3cc(C)no3)ccc1C)CCO2`: the inhibition was 1.39%. With `Cc1ccc(-c2cnc(NC(=O)CCC(=O)N(C)Cc3ccccc3)n2C)cc1`, the inhibition was -3.47%. In the case of `COc1ccc(CCN2CNc3c(c(=O)n(C)c(=O)n3C)C2)cc1OC`, the inhibition was 6.26%. With `COc1ccc2c(c1)C(SCC(=O)NCc1ccccc1)CC(C)(C)O2` (stereo unspecified), the inhibition was 3.48%. Next, `Cc1c(-c2ccccc2)cn2c1-c1ccc(C)n1CC2`: 1.47%; `CCN(CC)C(=O)CSc1nc2ccccc2n1CC(=O)N1CCN(c2ccccc2OC)CC1`: -2.34%; `O=C(CNC(=O)Cc1ccccc1)NCC(=O)OCC(=O)c1ccccc1Cl`: 8.72%. Under `O=c1[nH]n2c(-c3ccccc3)nc(O)c2c2ccccc12` stands -18.8%; under `CCS(=O)(=O)N1Cc2ccccc2CC1C(=O)Nc1ccc(OC)cc1OC` (stereo unspecified), -2.83%.

On to `Cc1cc2cc3c(N)[nH]nc3nc2cc1C`, for which the inhibition was 1.11%. Under `O=c1[nH]c2ccccc2n2c(-c3ccccc3)nnc12` stands 46.7% (active); under `O=c1ccc2c(-c3ccccc3S(=O)(=O)O)c3ccc(O)c(O)c3oc-2c1O`, 38.4% (active). Next, `O=C(O)CCn1cc(/C=C/C(=O)c2ccc(Cl)cc2)c(-c2cccc(Br)c2)n1`: 17.1%; `Cc1cc(Cl)ccc1C(=O)C1CCCN(C(=O)CCN2CCCO2)C1` (stereo unspecified): -7.55%; `Cc1cc(C)n(CCNC(=O)CC2C(=O)NCCN2Cc2ccc(C)o2)n1` (stereo unspecified): -9.7%.

For the molecule `C=CCNC(=O)c1cc2nc(C3CC3)cc(C(F)F)n2n1`, the inhibition is 14%.

Take `O=C(COC(=O)c1ccccc1NC(=O)c1ccco1)Nc1ccc2c(c1)OC(F)(F)O2`: the inhibition is -9.13%. Under `Cc1nc2nc(COc3ccccc3)[nH]n2c(=O)c1C` stands 0.17%. Under `CC(=O)c1c(C)[nH]c(C(=O)COC(=O)c2cccc(S(=O)(=O)N(C)c3ccccc3)c2)c1C` stands 16.7%; under `CCc1[nH]nc(C(=O)N2CCCC(CNS(=O)(=O)c3cccs3)C2)c1C` (stereo unspecified), -4.96%. As to `CC(C)(C)c1cc(CN2CCN(CCC#N)CC2)cc(C(C)(C)C)c1O`, the inhibition is 3.39%. Take `COc1cc(/C=C/C(=O)OCC(=O)N2CCOCC2)ccc1OCC#N`: the inhibition was -1.34%.

`O=C(COc1ccccc1)Nc1cc2c3c(c1)CC(=O)N3CCC2`: the inhibition is -4.21%.

In the case of `CC(=O)Nc1ccc(S(=O)(=O)N(CCc2ccccc2)CC(=O)N/N=C/c2ccc(C(=O)O)cc2)cc1`, the inhibition was -2.7%.

In the case of `O=C(NC(=O)c1ccccc1)Nc1ccccc1O`, the inhibition is 2.6%.

As for `CCOC(=O)c1ccc2c(c1)nc(SCC(=O)NC(C)C)n2CC`, the inhibition was -4.33%. `O=C(CSc1cccc[n+]1[O-])c1ccc(-c2ccccc2)cc1`: the inhibition was -4.64%.

As to `Cc1noc(/C=C/c2ccco2)c1S(=O)(=O)N1CCC(C(=O)Nc2ccc(Cl)cn2)CC1`, the inhibition is -6%. Next, `CCOC(=O)CSc1nncc2ccc(OC)c(OC)c12`: -9.31%; `O=C(/C=C(O)/C=C/c1ccc(O)cc1)/C=C/c1ccc(O)cc1`: 5.34%; `COc1ccc(N(CC(=O)N/N=C/c2cccs2)S(=O)(=O)c2ccc(OC)c(OC)c2)cc1`: -10.3%. Turning to `NC(=O)C1CC=CCC1C(=O)OCC(Cl)=C(Cl)Cl` (stereo unspecified), the inhibition is -10.8%. As for `COCCNC(=O)c1ccc(-n2c(SCc3cccnc3)nc3ccccc3c2=O)cc1`, the inhibition is -1.32%. Next, `Oc1c(C(c2ccco2)N2CCC3(CC2)OCCO3)sc2ncnn12` (stereo unspecified): 0.37%; `COc1ccc2[nH]c3c(c2c1)CCN1C(=O)C(CC(=O)NCc2cccc(C(F)(F)F)c2)C[C@H](C(=O)N2CCOCC2)[C@@]31C` (stereo partly specified): 5.85%. Next, `Cc1cc(C(=O)COC(=O)CNC(=O)c2ccc(F)cc2)c(C)n1Cc1ccco1`: -4.86%; `COc1ccc(N(C(=O)c2cccnc2)S(=O)(=O)c2ccc(OC)c(OC)c2)cc1`: -5.15%; `COc1cc(OC)cc(C(=O)NCC(=O)N2CCCCCCC2)c1`: -3.62%. Under `C=CC[C@@H](CC(=O)N[C@@H](CO)Cc1ccccc1)C(=O)N[C@H](COC(=O)[C@H](CC=C)CC(=O)OC(C)(C)C)Cc1ccccc1` stands -4.61%; under `CC1CC(C)CN(C(=O)CSc2nnc(CSc3ncccn3)n2C)C1` (stereo unspecified), -4.12%; under `Cc1cccc([C@@H]2[C@@H]3C(=O)N(C)C(=O)[C@@H]3[C@@H]3C(=O)Nc4ccccc4C(=O)N23)c1`, -0.25%. On to `CC(=O)N(CC1CCCO1)C1(C(=O)NC2CCCC2)CCCCC1` (stereo unspecified), for which the inhibition is 2.48%. With `CC(C)=CC(=O)Nc1nnc(-c2ccc(F)cc2)s1`, the inhibition is 6.59%. Under `COc1nnc(-c2ccc(C)c(S(=O)(=O)N(C)C)c2)c2ccccc12` stands -2.23%; under `COc1ccc(CN2CC(C(=O)NCCc3ccc(Cl)cc3)CC2=O)cc1` (stereo unspecified), -3.16%. Regarding `O=C(Cc1ccc(NC(=O)C2CCCN(C(=O)C3CCCCC3)C2)cc1)Nc1cccc(C(=O)N2CCCCC2)c1` (stereo unspecified), the inhibition is -3.33%. Under `Cc1noc(C)c1S(=O)(=O)N(C)C[C@H]1Oc2ccc(NC(=O)C3CC3)cc2C(=O)N([C@H](C)CO)C[C@@H]1C` stands 3.28%; under `Fc1ccccc1OCCSc1nc2ccccc2o1`, 7.74%. Under `O=C(CC1NCCc2ccccc21)Nc1cccc(Cl)c1` (stereo unspecified) stands 8.29%; under `N#Cc1ccc(C2N=C(c3ccccc3)NO2)cc1` (stereo unspecified), 0.41%; under `Cc1cc(C)n2nc(C(=O)OCC(=O)N(C)CC(=O)Nc3ccc(F)cc3)nc2n1`, -5.6%. With `CCn1c(SCC(=O)Nc2cc(C)ccc2C)nnc1-c1cnccn1`, the inhibition was 2.21%.

Take `COc1ccc(OCCCC(=O)Oc2ccc(OC)cc2)cc1`: the inhibition was -15%. Under `CN(C(=O)CSc1cccc[n+]1[O-])C1CCCCC1` stands -5.14%; under `O=S(N1CCCCCC1)C12CC3CC(CC(C3)C1)C2` (stereo unspecified), -7.44%. With `Cc1ccc(O)c(NC(=O)c2cc(-c3ccco3)on2)c1`, the inhibition was -2.87%.

On to `COc1ccc(S(=O)(=O)N2CCCC2CNC(=O)C(=O)NC2CC2)cc1` (stereo unspecified), for which the inhibition was 0.83%. For `Cc1cc(Cl)ccc1NC(=S)N1CCC(C(N)=O)(N2CCCCC2)CC1`, the inhibition is -7.07%.

For `CN1c2ccc(C=O)c3c(C=O)ccc(c23)N(C)C1(C)C`, the inhibition was 36.4% (active). Under `C/C(=N\NC(=O)COc1ccc(C)cc1[N+](=O)[O-])c1ccc2c(c1)OCCO2` stands 2.16%. Regarding `CCOc1cc(NC(=S)NCCCN(C)C)c(OCC)cc1NC(=O)C1CC1`, the inhibition was -8.33%. With `COc1ccc(Nc2ncc(C(=O)N3CCN(c4ccccc4OC)CC3)c3ccccc23)cc1`, the inhibition is 3.14%. For the molecule `CC(=O)N1CC(=O)N(CC(=O)Nc2ccc(Br)cc2)C1=S`, the inhibition was -1.64%.

As for `Cc1cc[n+](-c2[nH]c(=O)sc2/C=N/NC(=O)c2ccccc2[O-])cc1C`, the inhibition is -1.94%. As to `CCOC(=O)C1=C(c2ccc(OC)cc2)C(=O)c2ccccc2C1=O`, the inhibition is 81.4% (active). Under `CCC(C)c1ccc(O)c(/C=N/O)c1` (stereo unspecified) stands -1.01%. Under `C=CCCN(Cc1ccccc1)S(=O)(=O)c1ccccc1Br` stands 2.98%.

Usually inhibition stands for the change of the read-out against control, counted positive when it falls.
